Each structure is given as a SMILES string. In brackets after ≈: the same amount, converted by molar mass.

These results are taken from PMC11231753 (Biofilm, 2024).

The test system of assay [1] is C. violaceum 6267. Briefly: MIC by broth microdilution against C. violaceum 6267. In kind it is cell-based, Chromobacterium violaceum. The procedure, abridged:
(§1)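 Strains maintained in LB (1 % peptone, 0.5 % yeast extract, 0.5 % NaCl). Broth microdilution in 96-well plates: 10⁶ CFU/mL exposed to serial two-fold dilutions of the test extract, overnight at 37 °C. MIC taken as the lowest concentration inhibiting growth. Amoxicillin-clavulanate and imipenem served as positive controls. Run in triplicate.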
A general note: In broth dilution the organism is exposed to a series of concentrations in liquid medium.

In assay [2] the test system is violacein production by C. violaceum 6267. Kind of assay: Quantitative anti-QS assay: inhibition of violacein production in 96 well plates. In kind it is cell-based, Chromobacterium violaceum.
For assay [3], the system named is P. aeruginosa PAO1. Briefly: MIC by broth microdilution against P. aeruginosa PAO1. The assay is classed as cell-based, Pseudomonas aeruginosa. The method in brief:
as §1

Assay [4] concerns P. aeruginosa PAO1 biofilm formation. Briefly: Inhibition of biofilm formation. In kind it is cell-based, Pseudomonas aeruginosa. Conditions: comparison of Fig. 5A, concentration not given. The procedure, abridged:
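Biofilm grown in LB broth with 10⁵ CFU/mL PAO1 and serial dilutions of the test extract (7.81–500 μg/mL) at 37 °C overnight. Amoxicillin-clavulanate (3.9–250 μg/mL) and imipenem (0.015–0.97 μg/mL) served as reference antibiotics. Biomass was stained with crystal violet and read at 600 nm to give percent inhibition. Biofilm cells were also viewed by inverted microscope. Run in triplicate; mean ± standard deviation.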

Assay [5] deals with Klebsiella pneumoniae, Proteus mirabilis, Pseudomonas aeruginosa, and Shigella flexineri. Conditions: cited from earlier work.
In assay [6] the test system is P. aeruginosa. The following applies: cited from earlier work.

As usually defined, the MIC is the lowest concentration that inhibits growth of the organism. For the molecule `O=C/C=C/c1ccccc1` [Cinnamaldehyde], in assay [1] (Chromobacterium violaceum, 6267, read-out: MIC C. violaceum), the MIC was 31.2 µg/mL (≈ 236 µM). Moreover, the “MIC C. violaceum” value in assay [1] (broth microdilution) amounted to 31.25 µg/mL (≈ 236 µM). Also, the “Anti-QS activity (concentration inhibiting violacein production)” value in assay [2] (C. violaceum 6267) came out at 7.81 µg/mL. In addition, the “percentage of inhibition (violacein production)” value in assay [2] (at the anti-QS concentration printed beside the value) was determined as 87.8 ± 2.32%. Moreover, the “Inhibition of violacein production” value in assay [2] (½ MIC (n-BuOH fraction 125 μg/mL; ethanolic extract 250 μg/mL)) came to 93.4%.

Regarding `C[C@@H](O)[C@H]1C(=O)N2C(C(=O)O)=C(SCCN=CN)C[C@H]12` [Imipenem, imipenem], the MIC in assay [3] (Pseudomonas aeruginosa, PAO1, read-out: MIC P. aeruginosa PAO1) is 31.2 µg/mL (≈ 104 µM). The “MIC P. aeruginosa PAO1” value in assay [3] (broth microdilution, overnight 37 °C) amounted to 31.25 µg/mL (≈ 104 µM). In addition, the “Antibiofilm effect, percentage of inhibition” value in assay [4] came out at 47.24%.

Consider `O=c1c(O)c(-c2cc(O)c(O)c(O)c2)oc2cc(O)cc(O)c12` [myricetin], for which, in assay [5], the “Concentration inhibiting bacterial growth of various Gram-negative bacteria” value is 30 µg/mL. The “MIC against P. aeruginosa ATCC 27853” value in assay [6] was 256 µg/mL (≈ 804 µM).
